Each structure is given as a SMILES string.

The target in series [1] is Poly [ADP-ribose] polymerase 2 (Homo sapiens) (UniProt Q9UGN5). In words: Inhibition of human recombinant PARP2 incubated for 1 hr using histone substrate at 1 uM by luminescence based assay. The method in brief:
(§1)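 Recombinant PARP enzyme reactions were run in duplicate for 1 h at rt on histone-coated plates in Tris·HCl pH 8.0 buffer with NAD+, biotinylated NAD+ and activated DNA. Detection used streptavidin-HRP for 30 min at rt, then a chemiluminescent developer. % inhibition = 100 − % activity, scaled between the no-compound (100%) and no-enzyme (0%) signals.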

A short description of series [2]: Lipophilicity, log D of the compound at pH 7.4. Format: physicochemical. The settings on record: buffer.
In series [3] the target is Protein mono-ADP-ribosyltransferase PARP14 (Homo sapiens) (UniProt Q460N5). The experiment in a line: Inhibition of human recombinant PARP14 at 100 uM incubated for 1 hr using NAD+, biotinylated NAD+ and activated DNA by luminescence based assay. The method in brief: as §1
Series [4] deals with Poly [ADP-ribose] polymerase 2 (Homo sapiens) (UniProt Q9UGN5). In words: Inhibition of human recombinant PARP2 incubated for 1 hr using histone substrate at 10 uM by luminescence based assay. A digest of the protocol: as §1
Series [5] has as its target Tankyrase 1/2 (Homo sapiens) (UniProt Q9H2K2+O95271). The experiment in a line: Inhibition of tankyrase in human DLD1 cells assessed as reduction in Wnt activity at 10 uM after 24 hrs by TCF-luciferase reporter gene assay. Format: cell-based. As to conditions: DLD-1. A digest of the protocol:
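DLD-1 cells were transduced with a TOP-TCF firefly luciferase lentivirus plus a renilla luciferase lentivirus (1:20), with renilla used to normalise for infection efficiency. Compound was tested at 10 μM for 24 h, with DMSO as the negative control. Cells were then lysed for dual-luciferase read-out, and activity was taken as the TOP/RL ratio. Data are the average of at least three separate experiments ± SD.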

The target in series [6] is T1, Poly [ADP-ribose] polymerase tankyrase-1 (Homo sapiens, UniProt O95271).
T1 sequence (O95271 whole entry): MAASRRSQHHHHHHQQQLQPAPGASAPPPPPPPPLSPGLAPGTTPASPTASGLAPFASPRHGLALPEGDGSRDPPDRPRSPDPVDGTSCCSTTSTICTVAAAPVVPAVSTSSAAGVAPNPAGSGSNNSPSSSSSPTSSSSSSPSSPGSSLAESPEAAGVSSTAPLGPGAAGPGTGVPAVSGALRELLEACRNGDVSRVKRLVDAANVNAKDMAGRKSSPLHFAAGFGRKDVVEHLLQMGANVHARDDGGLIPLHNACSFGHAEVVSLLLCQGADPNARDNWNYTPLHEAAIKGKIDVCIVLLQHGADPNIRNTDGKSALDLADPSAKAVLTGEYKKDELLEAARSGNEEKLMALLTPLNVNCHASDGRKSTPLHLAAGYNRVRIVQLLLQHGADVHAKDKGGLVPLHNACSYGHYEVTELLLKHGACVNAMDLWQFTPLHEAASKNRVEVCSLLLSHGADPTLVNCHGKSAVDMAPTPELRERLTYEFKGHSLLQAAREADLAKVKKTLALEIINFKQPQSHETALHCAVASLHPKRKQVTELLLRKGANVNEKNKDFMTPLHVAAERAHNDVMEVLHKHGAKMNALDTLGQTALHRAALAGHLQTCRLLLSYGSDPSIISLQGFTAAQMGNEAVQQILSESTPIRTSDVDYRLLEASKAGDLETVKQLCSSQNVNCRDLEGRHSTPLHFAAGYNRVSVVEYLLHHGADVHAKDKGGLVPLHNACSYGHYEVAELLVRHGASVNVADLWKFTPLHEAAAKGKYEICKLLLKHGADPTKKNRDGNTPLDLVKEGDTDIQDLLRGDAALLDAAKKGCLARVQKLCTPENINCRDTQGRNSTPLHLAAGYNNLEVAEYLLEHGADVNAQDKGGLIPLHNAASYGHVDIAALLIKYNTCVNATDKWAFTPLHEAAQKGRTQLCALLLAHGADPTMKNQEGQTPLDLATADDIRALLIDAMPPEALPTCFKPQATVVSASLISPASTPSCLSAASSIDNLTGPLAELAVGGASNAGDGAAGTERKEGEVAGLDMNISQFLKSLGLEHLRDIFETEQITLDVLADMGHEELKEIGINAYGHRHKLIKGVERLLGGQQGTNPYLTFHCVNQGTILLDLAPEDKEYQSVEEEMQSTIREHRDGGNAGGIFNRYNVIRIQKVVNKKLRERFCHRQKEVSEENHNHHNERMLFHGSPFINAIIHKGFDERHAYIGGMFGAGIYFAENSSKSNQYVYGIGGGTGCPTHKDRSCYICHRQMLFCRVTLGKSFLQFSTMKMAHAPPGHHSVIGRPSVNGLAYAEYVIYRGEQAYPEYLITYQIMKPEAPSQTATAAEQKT
The experiment in a line: Inhibition of GST-tagged human recombinant TNKS1 incubated for 1 hr using NAD+, biotinylated NAD+ and activated DNA by luminescence based assay.

Chain of Poly [ADP-ribose] polymerase 2 (Homo sapiens) (Q9UGN5 whole entry): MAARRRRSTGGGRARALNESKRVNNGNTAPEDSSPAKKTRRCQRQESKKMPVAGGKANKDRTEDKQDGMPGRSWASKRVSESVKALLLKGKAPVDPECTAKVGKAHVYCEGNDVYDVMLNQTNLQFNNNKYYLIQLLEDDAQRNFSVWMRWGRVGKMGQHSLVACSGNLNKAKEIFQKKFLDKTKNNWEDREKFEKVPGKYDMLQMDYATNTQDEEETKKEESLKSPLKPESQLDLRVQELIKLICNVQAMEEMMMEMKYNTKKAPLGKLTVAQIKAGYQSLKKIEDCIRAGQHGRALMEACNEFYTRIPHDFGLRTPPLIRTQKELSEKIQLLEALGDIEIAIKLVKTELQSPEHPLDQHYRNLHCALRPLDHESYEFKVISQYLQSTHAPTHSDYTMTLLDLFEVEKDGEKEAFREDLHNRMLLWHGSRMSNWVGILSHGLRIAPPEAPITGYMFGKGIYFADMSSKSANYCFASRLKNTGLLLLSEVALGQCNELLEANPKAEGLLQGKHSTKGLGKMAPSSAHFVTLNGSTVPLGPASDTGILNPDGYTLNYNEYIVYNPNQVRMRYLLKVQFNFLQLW
Chain of Tankyrase 1/2 (Homo sapiens) (Q9H2K2 whole entry, looked up, one chain of several): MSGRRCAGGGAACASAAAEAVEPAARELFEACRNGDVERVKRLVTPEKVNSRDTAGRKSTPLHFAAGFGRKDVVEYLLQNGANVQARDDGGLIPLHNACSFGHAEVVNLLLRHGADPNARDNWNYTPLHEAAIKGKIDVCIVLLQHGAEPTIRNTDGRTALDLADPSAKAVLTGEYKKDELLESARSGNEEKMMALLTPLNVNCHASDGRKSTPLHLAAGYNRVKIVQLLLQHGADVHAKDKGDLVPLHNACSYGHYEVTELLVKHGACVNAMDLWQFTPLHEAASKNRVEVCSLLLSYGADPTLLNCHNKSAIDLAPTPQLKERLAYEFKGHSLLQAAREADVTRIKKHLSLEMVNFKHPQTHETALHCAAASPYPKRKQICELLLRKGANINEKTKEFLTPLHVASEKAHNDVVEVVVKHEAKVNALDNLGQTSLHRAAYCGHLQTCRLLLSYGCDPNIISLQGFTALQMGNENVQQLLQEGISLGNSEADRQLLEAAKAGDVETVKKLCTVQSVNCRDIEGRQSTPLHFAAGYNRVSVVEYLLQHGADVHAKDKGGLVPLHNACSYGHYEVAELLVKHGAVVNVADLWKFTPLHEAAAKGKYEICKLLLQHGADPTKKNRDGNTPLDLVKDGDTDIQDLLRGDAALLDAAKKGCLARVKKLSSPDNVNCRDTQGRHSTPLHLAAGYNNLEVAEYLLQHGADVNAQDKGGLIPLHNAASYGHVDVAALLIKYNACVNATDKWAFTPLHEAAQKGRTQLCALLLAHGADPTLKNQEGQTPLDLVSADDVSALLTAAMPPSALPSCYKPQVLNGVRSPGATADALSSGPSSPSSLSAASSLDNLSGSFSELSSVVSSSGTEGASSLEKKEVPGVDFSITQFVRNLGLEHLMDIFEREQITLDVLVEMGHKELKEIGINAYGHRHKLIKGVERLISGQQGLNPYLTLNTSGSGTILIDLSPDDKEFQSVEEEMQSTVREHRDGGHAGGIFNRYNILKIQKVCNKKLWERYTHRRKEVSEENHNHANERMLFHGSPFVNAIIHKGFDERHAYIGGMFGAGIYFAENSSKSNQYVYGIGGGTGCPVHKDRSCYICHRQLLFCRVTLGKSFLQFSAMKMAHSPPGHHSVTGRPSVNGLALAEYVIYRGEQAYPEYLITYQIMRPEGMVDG
Chain of Protein mono-ADP-ribosyltransferase PARP14 (Homo sapiens) (Q460N5 whole entry): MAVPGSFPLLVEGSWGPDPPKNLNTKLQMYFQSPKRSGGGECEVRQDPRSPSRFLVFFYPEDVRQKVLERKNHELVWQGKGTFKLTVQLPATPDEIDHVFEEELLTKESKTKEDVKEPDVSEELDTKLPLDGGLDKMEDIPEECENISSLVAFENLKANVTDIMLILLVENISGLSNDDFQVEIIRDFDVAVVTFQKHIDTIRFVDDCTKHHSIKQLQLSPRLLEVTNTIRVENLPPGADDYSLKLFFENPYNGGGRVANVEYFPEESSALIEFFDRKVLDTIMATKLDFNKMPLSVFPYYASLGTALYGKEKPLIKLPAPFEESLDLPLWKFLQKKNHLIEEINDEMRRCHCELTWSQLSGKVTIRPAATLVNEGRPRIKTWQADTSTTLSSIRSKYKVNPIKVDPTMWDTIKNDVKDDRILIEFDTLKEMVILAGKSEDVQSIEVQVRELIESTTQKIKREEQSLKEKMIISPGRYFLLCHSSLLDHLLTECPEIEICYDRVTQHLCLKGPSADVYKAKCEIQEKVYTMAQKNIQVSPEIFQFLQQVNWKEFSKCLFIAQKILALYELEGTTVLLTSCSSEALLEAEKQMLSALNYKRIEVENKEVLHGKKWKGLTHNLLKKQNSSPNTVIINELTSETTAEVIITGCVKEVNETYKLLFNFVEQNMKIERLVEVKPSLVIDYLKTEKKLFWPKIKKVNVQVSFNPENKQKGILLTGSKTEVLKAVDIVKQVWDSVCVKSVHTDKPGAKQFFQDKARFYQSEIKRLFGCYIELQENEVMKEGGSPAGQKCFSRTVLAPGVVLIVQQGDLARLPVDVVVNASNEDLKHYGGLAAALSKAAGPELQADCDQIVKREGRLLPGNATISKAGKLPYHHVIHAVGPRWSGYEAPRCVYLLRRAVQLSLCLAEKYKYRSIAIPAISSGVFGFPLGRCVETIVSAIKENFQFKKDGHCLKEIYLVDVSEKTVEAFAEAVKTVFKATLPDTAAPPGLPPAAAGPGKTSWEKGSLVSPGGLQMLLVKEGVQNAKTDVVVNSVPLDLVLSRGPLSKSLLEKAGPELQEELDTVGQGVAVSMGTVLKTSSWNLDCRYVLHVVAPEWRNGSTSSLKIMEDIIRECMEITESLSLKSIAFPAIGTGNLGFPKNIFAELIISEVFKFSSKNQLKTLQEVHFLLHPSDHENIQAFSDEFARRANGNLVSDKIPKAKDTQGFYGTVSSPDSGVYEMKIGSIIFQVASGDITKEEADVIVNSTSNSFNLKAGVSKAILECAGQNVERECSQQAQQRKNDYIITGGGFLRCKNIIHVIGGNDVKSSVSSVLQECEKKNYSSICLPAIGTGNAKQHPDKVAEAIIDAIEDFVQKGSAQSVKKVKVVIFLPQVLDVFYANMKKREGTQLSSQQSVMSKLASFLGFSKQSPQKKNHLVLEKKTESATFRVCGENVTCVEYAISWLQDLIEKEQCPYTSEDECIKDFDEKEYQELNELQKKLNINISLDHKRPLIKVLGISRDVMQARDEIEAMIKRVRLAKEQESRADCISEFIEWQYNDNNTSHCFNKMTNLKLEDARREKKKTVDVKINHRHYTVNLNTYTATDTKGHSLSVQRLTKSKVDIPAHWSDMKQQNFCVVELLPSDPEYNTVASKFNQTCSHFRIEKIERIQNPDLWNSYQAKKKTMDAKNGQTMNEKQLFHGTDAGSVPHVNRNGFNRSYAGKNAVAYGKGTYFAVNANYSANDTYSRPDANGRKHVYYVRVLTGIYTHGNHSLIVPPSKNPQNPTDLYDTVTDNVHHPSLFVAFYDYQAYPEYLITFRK

`O=c1[nH]c2ccccc2c2c1sc1ccc(O)cc12`: the inhibition in series [1] was found to be 93%. The same compound displayed a logD in series [2] of 3.44.
Take `O=c1[nH]c(-c2cccs2)nc2c1sc1ccccc12`: the inhibition in series [1] was found to be 9%. In addition, the logD in series [2] amounted to 3.52.
As for `O=c1[nH]c2cc(O)ccc2c2c1sc1ccccc12`, the inhibition in series [1] is 64%. The logD in series [2] stood at 3.43.
For `COc1ccc2c(c1)[nH]c(=O)c1sc3ccc(OC)cc3c12`, in that order: 12% and 3.43.
For `COc1cccc(/C=C/C(=O)O)c1`, in series [3], the inhibition was determined as 17%.
As for `O=c1[nH]ccc2c1sc1ccccc12`, the inhibition in series [1] turned out to be 34%. The compound also displayed a logD in series [2] of 3.62.
Turning to `Oc1nc(-c2ccc(C(F)(F)F)cc2)nc2c1CSCC2`, in series [4], the inhibition was found to be 100%.
With `O=c1[nH]c(-c2ccccc2)cc2ccsc12`, the inhibition in series [1] came out at 26%. The logD in series [2] worked out at 2.53.
For `O=c1[nH]c(-c2ccccc2)nc2c3c(sc12)CCCC3`, the inhibition in series [1] is 11%. The compound further yielded a logD in series [2] of 4.11.
Taken in the same sequence, the figures for `O=c1[nH]c(-c2ccccc2)nc2c1sc1ccccc12` were 0% and 3.62.
In the case of `O=c1[nH]ccc2ccsc12`, the inhibition in series [1] was found to be 24%. The logD in series [2] came to 1.24.
`COc1ccc2c(c1)nc(O)c1sc3ccccc3c12`: the inhibition in series [1] is 27%; in series [5], 37%. Moreover, the logD in series [2] is 3.59.
For `O=c1[nH]c2ccccc2c2ccsc12`, the inhibition in series [1] turned out to be 91%. The compound further showed a logD in series [2] of 2.65.
In the case of `O=c1[nH]c(-c2ccccc2)cc2c1sc1ccccc12`, in series [6], the IC50 is 181 nM. Also, the inhibition in series [1] was found to be 11%. In series [2], this compound came in with a logD of 3.63.
For `O=c1[nH]c2ccccc2c2c1sc1ccccc12`, in that order: 90 nM, 14% and 3.75.
For `COc1ccc2sc3c(O)nc4ccccc4c3c2c1`, the results for the inhibition in series [1] and in series [5] were 17% and 21%, respectively. Further, in series [2], the logD worked out at 3.59.
Turning to `O=c1[nH]c(C2CCCCC2)nc2c1sc1ccccc12`, the inhibition in series [1] stood at 14%. The compound further registered a logD in series [2] of 3.89.
Take `Cc1ccc(-c2nc3c(sc4ccccc43)c(=O)[nH]2)cc1`: the IC50 in series [6] is 19.4 nM. Besides, the inhibition in series [1] is 4%. The compound also returned a logD in series [2] of 4.13.
For `Oc1cc(-c2ccccc2)c2ccccc2n1`, in series [1], the inhibition came out at 3%. The compound further gave a logD in series [2] of 3.03.
